Where “and” joins values, the source holds several entries; their conditions need not be identical. Equal entries are not always repeated.
Legend:
Canis familiaris [1] = experiment: Inhibition of plasma total cholesterol in the normolipidemic dogs after day 2 of oral administration of 2.5 mg/kg/day.; format: functional, Canis lupus familiaris
Procedure, shortened: (§1)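 Normolipidemic dogs dosed once daily for 4 days by oral gavage, compound suspended in cornstarch vehicle. Plasma sampled 24 h after dosing on days 0, 2, 3 and 4, assayed for triglycerides and total cholesterol (mg/dL). Mean percent inhibition versus day-0 level is given for treated dogs; n = 6 per group; significance by one-way ANOVA, p < 0.05.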

Canis familiaris [2] = experiment: Inhibition of plasma total triglycerides in the normolipidemic dogs after day 4 of oral administration of 1 mg/kg/day.; format: functional, Canis lupus familiaris
Canis familiaris [3] = experiment: Inhibition of plasma total cholesterol in the normolipidemic dogs after day 0 of oral administration of 1 mg/kg/day.; format: functional, Canis lupus familiaris; procedure, shortened: as §1
Rattus norvegicus [4] = experiment: Hepatic triglyceride content in Normolipidemic rat liver for 5 mg/kg of dose of the compound; format: functional
Procedure, shortened: (§2)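 Normolipidemic rats dosed orally, with vehicle controls. Liver cholesterol and triglyceride are reported as mg/g of liver, and liver weight in g. For the reversibility set, dosing was 5 mg/kg for 5 days, with livers analysed after treatment and again 6 days after treatment withdrawal.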

Rattus norvegicus [5] = experiment: Hepatic cholesterol content in Normolipidemic rat liver for 0.5 mg/kg of dose of the compound; format: functional; procedure, shortened: as §2
Canis familiaris [6] = experiment: Inhibition of plasma total cholesterol in the normolipidemic dogs after day 4 of oral administration of 1 mg/kg/day; format: functional, Canis lupus familiaris; procedure, shortened: as §1
[7] = target: T1, Microsomal triglyceride transfer protein large subunit (Homo sapiens, UniProt P55157); experiment: In vitro inhibitory activity against MTP using MTP transfer assay
T1 sequence (P55157 whole entry): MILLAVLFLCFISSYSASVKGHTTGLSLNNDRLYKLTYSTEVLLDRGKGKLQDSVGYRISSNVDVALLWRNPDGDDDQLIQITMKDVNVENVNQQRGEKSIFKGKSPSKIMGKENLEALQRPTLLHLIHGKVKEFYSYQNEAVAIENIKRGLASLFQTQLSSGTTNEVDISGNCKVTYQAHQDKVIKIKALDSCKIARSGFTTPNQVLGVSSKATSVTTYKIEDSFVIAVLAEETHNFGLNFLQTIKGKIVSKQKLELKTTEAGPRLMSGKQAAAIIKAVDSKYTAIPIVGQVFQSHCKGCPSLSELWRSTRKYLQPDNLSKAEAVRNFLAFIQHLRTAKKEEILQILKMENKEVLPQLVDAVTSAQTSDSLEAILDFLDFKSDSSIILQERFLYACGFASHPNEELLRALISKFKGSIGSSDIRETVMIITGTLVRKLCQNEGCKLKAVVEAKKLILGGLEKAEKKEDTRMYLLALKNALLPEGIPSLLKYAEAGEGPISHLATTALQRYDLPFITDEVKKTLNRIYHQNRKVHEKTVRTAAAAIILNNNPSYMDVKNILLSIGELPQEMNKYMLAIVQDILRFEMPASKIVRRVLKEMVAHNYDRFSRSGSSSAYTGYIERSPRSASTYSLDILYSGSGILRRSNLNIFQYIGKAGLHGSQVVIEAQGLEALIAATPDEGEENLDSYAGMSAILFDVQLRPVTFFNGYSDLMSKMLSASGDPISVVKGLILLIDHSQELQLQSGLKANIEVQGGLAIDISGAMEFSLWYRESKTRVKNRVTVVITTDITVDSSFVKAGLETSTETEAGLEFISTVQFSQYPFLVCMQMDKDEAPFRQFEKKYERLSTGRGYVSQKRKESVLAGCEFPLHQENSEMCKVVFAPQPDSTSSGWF

Canis familiaris [8] = experiment: Inhibition of plasma total triglycerides in the normolipidemic dogs after day 0 of oral administration of 1 mg/kg/day.; format: functional, Canis lupus familiaris; procedure, shortened: as §1
Canis familiaris [9] = experiment: Inhibition of plasma total cholesterol in the normolipidemic dogs after day 3 of oral administration of 2.5 mg/kg/day.; format: functional, Canis lupus familiaris; procedure, shortened: as §1
Canis familiaris [10] = experiment: Inhibition of plasma total cholesterol in the normolipidemic dogs after day 2 of oral administration of 5 mg/kg/day.; format: functional, Canis lupus familiaris; procedure, shortened: as §1
Canis familiaris [11] = experiment: Inhibition of plasma total cholesterol in the normolipidemic dogs after day 4 of oral administration of 5 mg/kg/day; format: functional, Canis lupus familiaris; procedure, shortened: as §1
Rattus norvegicus [12] = experiment: Hepatic cholesterol content in Normolipidemic rat liver for 5 mg/kg of dose of the compound; format: functional; procedure, shortened: as §2
Rattus norvegicus [13] = experiment: Inhibition of plasma triglycerides in normolipidemic rats after 2 hr of 10 mg/kg oral dosing; format: functional
Procedure, shortened: (§3)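 Overnight-fasted normolipidemic rats received a single oral dose in cornstarch vehicle. Blood was drawn at 2, 6 and 24 h post-dose and assayed for triglycerides and total cholesterol, with free access to food after the 6 h sample. Value is mean percent inhibition versus a separate vehicle-treated group, unpaired t test p < 0.05, NS = no significant change, N = 6.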

Rattus norvegicus [14] = experiment: Inhibition of plasma triglycerides in normolipidemic rats after 24 hr of 50 mg/kg oral dosing; format: functional; procedure, shortened: as §3
Canis familiaris [15] = experiment: Inhibition of plasma total triglycerides in the normolipidemic dogs after day 2 of oral administration of 1 mg/kg/day.; format: functional, Canis lupus familiaris; procedure, shortened: as §1
Rattus norvegicus [16] = experiment: Total liver weight in Normolipidemic rat liver for 0.5 mg/kg of dose of the compound; format: functional; procedure, shortened: as §2
Canis familiaris [17] = experiment: Inhibition of plasma total cholesterol in the normolipidemic dogs after day 3 of oral administration of 5 mg/kg/day.; format: functional, Canis lupus familiaris; procedure, shortened: as §1
Rattus norvegicus [18] = experiment: Inhibition of plasma triglycerides in normolipidemic rats after 6 hr of 50 mg/kg oral dosing; format: functional; procedure, shortened: as §3
Canis familiaris [19] = experiment: Inhibition of plasma total triglycerides in the normolipidemic dogs after day 4 of oral administration of 5 mg/kg/day; format: functional, Canis lupus familiaris
Rattus norvegicus [20] = experiment: Total liver weight in Normolipidemic rat liver for 5 mg/kg of dose of the compound; format: functional; procedure, shortened: as §2
Canis familiaris [21] = experiment: Inhibition of plasma total triglycerides in the normolipidemic dogs after day 0 of oral administration of 5 mg/kg/day.; format: functional, Canis lupus familiaris; procedure, shortened: as §1
Rattus norvegicus [22] = species on record: Rattus norvegicus; experiment: Hepatic triglyceride content in Normolipidemic rat liver after treatment.; format: functional; procedure, shortened: as §2
Canis familiaris [23] = experiment: Inhibition of plasma total triglycerides in the normolipidemic dogs after day 3 of oral administration of 5 mg/kg/day.; format: functional, Canis lupus familiaris
Canis familiaris [24] = experiment: Inhibition of plasma total triglycerides in the normolipidemic dogs after day 3 of oral administration of 2.5 mg/kg/day.; format: functional, Canis lupus familiaris
Rattus norvegicus [25] = experiment: Inhibition of plasma triglycerides in normolipidemic rats after 6 hr of 10 mg/kg oral dosing; format: functional; procedure, shortened: as §3
Rattus norvegicus [26] = experiment: Inhibition of plasma triglycerides in normolipidemic rats after 2 hr of 5 mg/kg oral dosing; format: functional; procedure, shortened: as §3
Rattus norvegicus [27] = experiment: Hepatic triglyceride content in Normolipidemic rat liver for 0.5 mg/kg of dose of the compound; format: functional; procedure, shortened: as §2
Rattus norvegicus [28] = experiment: Inhibition of plasma triglycerides in normolipidemic rats after 24 hr of 10 mg/kg oral dosing; no significant change; format: functional, organism-based; set-up: dose 10 mg/kg; procedure, shortened: as §3
Rattus norvegicus [29] = species on record: Rattus norvegicus; experiment: Hepatic triglyceride content in Normolipidemic rat liver after washout.; format: functional; procedure, shortened: as §2
Rattus norvegicus [30] = experiment: Inhibition of total cholesterol in normolipidemic rats after 2 hr of 50 mg/kg oral dosing; format: functional; settings: 50 mg/kg; procedure, shortened: as §3
Canis familiaris [31] = experiment: Inhibition of plasma total cholesterol in the normolipidemic dogs after day 4 of oral administration of 2.5 mg/kg/day; format: functional, Canis lupus familiaris; procedure, shortened: as §1
Canis familiaris [32] = experiment: Inhibition of plasma total triglycerides in the normolipidemic dogs after day 2 of oral administration of 2.5 mg/kg/day.; format: functional, Canis lupus familiaris; procedure, shortened: as §1
Canis familiaris [33] = experiment: Inhibition of plasma total triglycerides in the normolipidemic dogs after day 2 of oral administration of 5 mg/kg/day.; format: functional, Canis lupus familiaris; procedure, shortened: as §1
Rattus norvegicus [34] = experiment: Inhibition of total cholesterol in normolipidemic rats after 6 hr of 50 mg/kg oral dosing; format: functional; settings: 50 mg/kg; procedure, shortened: as §3
Rattus norvegicus [35] = species on record: Rattus norvegicus; experiment: Hepatic cholesterol content in Normolipidemic rat liver after treatment.; format: functional; procedure, shortened: as §2
Rattus norvegicus [36] = experiment: Inhibition of plasma triglycerides in normolipidemic rats after 6 h of 5 mg/kg oral dosing; format: functional; procedure, shortened: as §3
Canis familiaris [37] = experiment: Inhibition of plasma total cholesterol in the normolipidemic dogs after day 2 of oral administration of 1 mg/kg/day.; format: functional, Canis lupus familiaris; procedure, shortened: as §1
Rattus norvegicus [38] = species on record: Rattus norvegicus; experiment: Hepatic cholesterol content in Normolipidemic rat liver after washout.; format: functional; procedure, shortened: as §2
Canis familiaris [39] = experiment: Inhibition of plasma total cholesterol in the normolipidemic dogs after day 0 of oral administration of 2.5 mg/kg/day.; format: functional, Canis lupus familiaris; procedure, shortened: as §1
Canis familiaris [40] = experiment: Inhibition of plasma total triglycerides in the normolipidemic dogs after day 0 of oral administration of 2.5 mg/kg/day.; format: functional, Canis lupus familiaris; procedure, shortened: as §1
Rattus norvegicus [41] = experiment: Hepatic cholesterol content in Normolipidemic rat liver for 1 mg/kg of dose of the compound; format: functional; procedure, shortened: as §2
Canis familiaris [42] = experiment: Inhibition of plasma total triglycerides in the normolipidemic dogs after day 4 of oral administration of 2.5 mg/kg/day; format: functional, Canis lupus familiaris
Rattus norvegicus [43] = experiment: Inhibition of plasma triglycerides in normolipidemic rats after 2 hr of 50 mg/kg oral dosing; format: functional; procedure, shortened: as §3
Rattus norvegicus [44] = experiment: Hepatic triglyceride content in Normolipidemic rat liver for 1 mg/kg of dose of the compound; format: functional; procedure, shortened: as §2
Canis familiaris [45] = experiment: Inhibition of plasma total cholesterol in the normolipidemic dogs after day 0 of oral administration of 5 mg/kg/day.; format: functional, Canis lupus familiaris; procedure, shortened: as §1
Rattus norvegicus [46] = experiment: Total liver weight in Normolipidemic rat liver for 1 mg/kg of dose of the compound; format: functional; procedure, shortened: as §2
Canis familiaris [47] = experiment: Inhibition of plasma total triglycerides in the normolipidemic dogs after day 3 of oral administration of 1 mg/kg/day.; format: functional, Canis lupus familiaris
Canis familiaris [48] = experiment: Inhibition of plasma total cholesterol in the normolipidemic dogs after day 3 of oral administration of 1 mg/kg/day.; format: functional, Canis lupus familiaris; procedure, shortened: as §1

SMILES: COC(=O)N[C@H]1Cc2ccc(NC(=O)c3cccc(C)c3-c3ccc(C(F)(F)F)cc3)cc2C1
- Lipid level (Canis familiaris [1]): <90 mg/dL
- Lipid level (Canis familiaris [2]): 45 mg/dL
- Lipid level (Canis familiaris [3]): 110 mg/dL
- Hepatic triglyceride (Rattus norvegicus [4]): 17.7 mg/g
- Hepatic cholesterol (Rattus norvegicus [5]): 1.4 mg/g
- Lipid level (Canis familiaris [6]): <89 mg/dL
- IC50 [7]: 70 nM
- Lipid level (Canis familiaris [8]): 46 mg/dL
- Lipid level (Canis familiaris [9]): <76 mg/dL
- Lipid level (Canis familiaris [10]): <87 mg/dL
- Lipid level (Canis familiaris [11]): <54 mg/dL
- Hepatic cholesterol (Rattus norvegicus [12]): 3.09 mg/g
- Reduction (Rattus norvegicus [13]): 84%
- Reduction (Rattus norvegicus [14]): 63%
- Lipid level (Canis familiaris [15]): 42 mg/dL
- Total liver weight (Rattus norvegicus [16]): 9.13 g
- Lipid level (Canis familiaris [17]): <68 mg/dL
- Reduction (Rattus norvegicus [18]): 71%
- Lipid level (Canis familiaris [19]): <12 mg/dL
- Total liver weight (Rattus norvegicus [20]): 9.79 g
- Lipid level (Canis familiaris [21]): 48 mg/dL
- Hepatic triglyceride (Rattus norvegicus [22]): <13.6 mg/g
- Lipid level (Canis familiaris [23]): <16 mg/dL
- Lipid level (Canis familiaris [24]): <25 mg/dL
- Reduction (Rattus norvegicus [25]): 68%
- Reduction (Rattus norvegicus [26]): 78%
- Hepatic triglyceride (Rattus norvegicus [27]): 4.61 mg/g
- NS (Rattus norvegicus [28]): no significant change
- Hepatic triglyceride (Rattus norvegicus [29]): 2.38 mg/g
- Reduction (Rattus norvegicus [30]): 33% and 41% and 30%
- Lipid level (Canis familiaris [31]): <57 mg/dL
- Lipid level (Canis familiaris [32]): <32 mg/dL
- Lipid level (Canis familiaris [33]): <22 mg/dL
- Reduction (Rattus norvegicus [34]): 52% and 58% and 47%
- Hepatic cholesterol (Rattus norvegicus [35]): <2.76 mg/g
- Reduction (Rattus norvegicus [36]): 59%
- Lipid level (Canis familiaris [37]): 103 mg/dL
- Hepatic cholesterol (Rattus norvegicus [38]): 1.12 mg/g
- Lipid level (Canis familiaris [39]): 113 mg/dL
- Lipid level (Canis familiaris [40]): 59 mg/dL
- Hepatic cholesterol (Rattus norvegicus [41]): 2.01 mg/g
- Lipid level (Canis familiaris [42]): <23 mg/dL
- Reduction (Rattus norvegicus [43]): 81%
- Hepatic triglyceride (Rattus norvegicus [44]): 8.16 mg/g
- Lipid level (Canis familiaris [45]): 124 mg/dL
- Total liver weight (Rattus norvegicus [46]): 9.6 g
- Lipid level (Canis familiaris [47]): 48 mg/dL
- Lipid level (Canis familiaris [48]): 101 mg/dL
